Data from the RNAGym collection of RNA variant scans (doi:10.1126/science.aae0568).
Fewer inactive variants are shown than the library holds.

B1: tRNA (parent)
chain: GUUCCGUUGGCGUAAUGGUAACGCGUCUCCCUCCUAAGGAGAAGACUGCGGGUUCGAGUCCCGUACGGAACG

Variants of: B1
Test: yeast fitness relative to wild type (ratio to wild type); higher = fitter; tRNA-Arg(CCU), competitive growth, 37 C, YPD
Procedure, shortened: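 Genotype frequency changes were the basis for Darwinian fitness relative to wild type. The frequencies came from 100-nucleotide paired-end sequencing of gene amplicons from the start population and each end population of pooled yeast strains with tRNA-Arg(CCU) gene variants at the native locus. Competition ran in YPD at 37°C for 24 hours in six replicates, genotypes needed ≥ 100 starting reads, and estimates < 0.5 were set to 0.5.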

Variant	yeast fitness
GUUCCGUUCGCGUAAUGGUAACGCGUCUCCCACCUAAGGAGAAGACUGCGGGUUCCAGUCCCGUACGGAACG [G9C U32A G56C]	≤ 0.5
GUUCCGUUCGCGCAAUGGUCACGCGUCUCCCUCCUAAGGAGAAGACUGCGGGUUCGAGUCCCGUACGGAACG [G9C U13C A20C]	0.706
GUUCCGUUCGCGAAAUGGUAACGCAUCUCCCUCCUAAGGCGAAGACUGCGGGUUCGCGUCACGUACGGAACG [G9C U13A G25A A40C A57C C61A]	≤ 0.5
GUUCCGUUCGCGAAAUGGUAACGCAUCUCCCUCCUAAGGAGAAGACUGCGGGUUCGAGUCCCGUUCGGAACG [G9C U13A G25A A65U]	≤ 0.5
GUUCCGUUCGCGAAAUGGUAACGCAUCUCCCUCCUAAGGCGAAGACUGCGGGUUCGCGUCACGUACAGAACG [G9C U13A G25A A40C A57C C61A G67A]	0.553
GUUCCGUUCGCGAAAUGGUAACGCAUCUCCCUCCUAAGGCGAAGACUGCGGGUUCGAGUCCCGUAUGGAACG [G9C U13A G25A A40C C66U]	≤ 0.5
GUUCCGUUCGCGCAAUGGUAACGCGUCUCCCUCCUAAGGAGAAGACUGCGGGUUCGAGUCCCGUACGGAACG [G9C U13C]	0.626
GUUCCGUUCGCGUAAUGGUAACGCGUCACCCUCCUAAGGAGAAGAUUGCGGGUUCGAGUCCCGUACGGAUCG [G9C U28A C46U A70U]	0.615
GUUCCGUUCGCGUAAUGGUAACGCGUCUCCCACCUAAGGAGAAGACUGCGGGUUCGAGUCCCGUACGGAACG [G9C U32A]	0.648
GUUCCGUUCGCGUAAUGGUAACGCGUCAACCUCCGAAGGAGAAGACUGCGGGUUCGAGUCCCGUACGGAACG [G9C U28A C29A U35G]	≤ 0.5
GUUCCGUUCGCGUAAUGGUAACGCGUCUCCCACCUAAGGAGAAGACUGCGGGUUUGUGUCCAGUACGGAACG [G9C U32A C55U A57U C62A]	≤ 0.5
GUUCCGUUCGCGUAACGGUAACGCGUCUCUCUCCUAAGGAGAAGACUGCGGGUUCGAGUCCCGUGCGGAACG [G9C U16C C30U A65G]	≤ 0.5
GUUCCGUUCGCGUAAUGGAAACGCGUCUCCCUCCUAAGGAGAAGACUGCGGGUUCGAAUCCCGUGCGGAACG [G9C U19A G58A A65G]	≤ 0.5
GUUCCGUUCGCGUAAUGGUAACGCGACUCCCUCCUAAGGAGAAGACUGCGGGUUCGAGUCCCGUACGGAACG [G9C U26A]	0.613
GUUCCGUUCGCGCAAUGGUAACGCGUCUCCCUCCUAAGGAGAUGACUGCGGGUUCGAGUCCCGUACGGAACG [G9C U13C A43U]	0.618
GUUCCGUUCGCGUAAUGGUAACGCGUCCCCUUCCUAAGGAGAAGACUGCGGGUUCGAGUCCCGUACGGAACG [G9C U28C C31U]	≤ 0.5
GUUCCGUUCGCGUAAUGGUAACGCGUCUCCCUCCUAAGGAGAAGACUGCGGCUUCGAGUACCGUACGGAACG [G9C G52C C60A]	≤ 0.5
GUUCCGUUCGCGUAAUGGUAACGCGUCUCCCUCCUAAGGAGAAGACUGCGGAUUCGAGUCCCGUACGGAACG [G9C G52A]	0.564
GUUCCGUUCGCGCAAUGGUAACGCGUCUCGCUCCUAAGGAGAAGACUGCGGGUUCGAGUCUCGUACGGAACG [G9C U13C C30G C61U]	≤ 0.5

Variant	yeast fitness
GUUCCGUUCGCGUAACGGUAACGCGUCUCCCUCCUAAGGAGAAGACUGCGGGUUCGAGUCCCGUAUGGAACG [G9C U16C C66U]	≤ 0.5
GUUCCGUUCGCGUAACGGUAACGCGUCUCUCGCCUAAGGAGAAGACUGCGGGUUCGAGUCCCGUACGGAACG [G9C U16C C30U U32G]	≤ 0.5
GUUCCGUUCGCGUAAUGGUAACGCGUCCCCCUCCUAAGGAGAACACUGCGAGUUCGAGUCCCGUACGGAACG [G9C U28C G44C G51A]	≤ 0.5
GUUCCGUUCGCGUAAUGGCAACGCGUCUCCAUCCUAAGGAGAAGACUGCGGGUUUGAGUCCCGUACGGCACG [G9C U19C C31A C55U A69C]	0.547
GUUCCGUUCGCGUAAUGGCAACGUGUAUCCCUCCUAAGGAGAAGACUGCGGGUUCGAGUCCCGUACGAAACG [G9C U19C C24U C27A G68A]	≤ 0.5
GUUCCGUUCGCGUAAUGGUAACGCGUCUCCCCCCUAAGGAGAAGACUGCGGGCUCGAGUCCCGUACGGAACG [G9C U32C U53C]	≤ 0.5
GUUCCGUUCGCGUAAUGGUAACGCGUCUCCCUCCUAAGGAGAAGACUGCGGGUUCAAGUCCCGUACGGAACG [G9C G56A]	0.863
GUUCCGUUCGCGUAAGGGUAACGCGUCUCCCUCCUAAGGAGAAGACUGCGGGUUCGAGUCCCGUUCGGAACG [G9C U16G A65U]	≤ 0.5
GUUCCGUUCGCGCAAUGGUAACGCGUCUCCCUCCUAAGGAGAAGACGGCGGGUUCGAGUCCCGUACGGAACG [G9C U13C U47G]	≤ 0.5
GUUCCGUUCGCGUAAUGGCAACGCGUCUUCCUCCUUAGGAGAAGACUGCGGGUUCGAGUCCCGUACAGAACG [G9C U19C C29U A36U G67A]	≤ 0.5
GUUCCGUUCGCGUAAUGGUAACGCGUCUCCCUCCUAAGGAGAAGACUGCGGGUUCGAGUCCCGUACGCCACG [G9C G68C A69C]	≤ 0.5
GUUCCGUUCGCGUAAUGGUAACGCGUCUCCCUCCUAAGGAGAAGACUGCGGGUGCGAGUCCCGUACGGACCG [G9C U54G A70C]	0.545
GUUCCGUUCGCGUAAUGGUAACGCGUCCCCCUCCUACGGAGAAGAGUGCGGGUUCGAGUCCCGUACGGAACG [G9C U28C A37C C46G]	0.768
GUUCCGUUCGCGUAAUGGUAACGCGACUCCCUCCUAAGGAGAAGACCAUGGGUUCAAGUCCCGUACCGGACG [G9C U26A U47C G48A C49U G56A G67C A69G]	≤ 0.5
GUUCCGUUCGCGUAAUGGCAACGCGUCUCCAUCCUAAGGAGAAGACUGCGGGUUCGACUCCCGUACGGAUCG [G9C U19C C31A G58C A70U]	≤ 0.5
GUUCCGUUCGCGUAAUGGCAACGCGUCUCCCUCCUAAGGAGAAGACUGCGGGUUCGAGUCCCGUACGGAACG [G9C U19C]	0.764
GUUCCGUUCGCGUAAGGGUAACGCGUCUACCUCCUAAGGAGAAGACUGCGGGUUCGAGUCCCGUAUGGAACG [G9C U16G C29A C66U]	≤ 0.5
GUUCCGUUCGCGUAAUGGUAACGCGCCUCCCUCGUAGGGAGAAGACUGCGGGUUCGAGUGCCGUCCGGAACG [G9C U26C C34G A37G C60G A65C]	≤ 0.5
